Laboratory results: PMC5483893 (Journal of Medicinal Chemistry, 2017)

Tests used:
[1] = tested on: acetylated α-tubulin (AcTub) in QBI-293 cells; assay: Acetyl-tubulin assay; format: cell-based; conditions: for shape of concentration–response in the AcTub assay: comparison of 1 and 10 μM
In short: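 QBI-293 cells kept at 37 °C, 5% CO₂, trypsinised and plated at 6 × 10⁵ cells/well, then exposed overnight-later to vehicle (DMSO) or test compound for 4 h. Lysis in RIPA with protease inhibitors, 1 mM PMSF and 1 μM TSA; 100000g spin, 30 min, 4 °C. BCA protein, then AcTub ELISA. Fold-change versus vehicle, at least triplicate, two-tailed unpaired t test.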

[2] = tested on: COX-derived PGD2 and PGE2 in RBL-1 cells; format: cell-based, rat
[3] = tested on: total α-tubulin in QBI-293 cells; assay: Total α-tubulin ELISA; format: cell-based; conditions: at doses typically required to induce an elevation in AcTub
In short: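 QBI-293 cells were plated at 6 × 10⁵ cells/well, grown overnight at 37 °C and 5% CO₂, then given fresh medium with vehicle (DMSO) or 1 and 10 μM test compound for 4 h. Lysis was in RIPA with protease inhibitors, 1 mM PMSF and 1 μM TSA, followed by 100000g for 30 min at 4 °C. Supernatant was BCA-normalized and α-tubulin measured by ELISA as fold-change versus vehicle. Samples were run at least in triplicate; significance was by two-tailed unpaired t test.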

With `Fc1cccc(F)c1-c1c(Cl)nc(Cl)n1-c1ccccc1Cl` [Compound 104, 2,4-Dichloro-1-(2-chlorophenyl)-5-(2,6-difluorophenyl)-1H-imidazole] the “elevation in AcTub without decrease of α-tubulin” value ([1]; 1 or 10 μM) was “produce an elevation in AcTub at 1 or 10 μM without decreasing α-tubulin level” and the “inhibition in the PGD2/PGE2 assay” value ([2]; RBL-1 cells) was > 50%.

`Cc1ccc(F)c(-c2c(Cl)ncn2-c2ccc(Cl)cc2)c1F` [Compound 62, 4-Chloro-1-(4-chlorophenyl)-5-(2,6-difluoro-3-methylphenyl)-1H-imidazole] was tested, and the “effect on total α-tubulin levels” value [3] was “cause a significant reduction in total α-tubulin levels”.

`Cc1ncc(-c2c(F)ccc(F)c2F)n1-c1ccc(Cl)cc1` [Compound 34, 1-(4-Chlorophenyl)-2-methyl-5-(2,3,6-trifluorophenyl)-1H-imidazole] was tested, and the “effect on total α-tubulin levels” value [3] was “cause a significant reduction in total α-tubulin levels”.

With `COc1ccc(-c2cncn2-c2ccc(Cl)cc2)cc1` [Compound 51, 1-(4-Chlorophenyl)-5-(4-methoxyphenyl)-1H-imidazole] the “MT activity (AcTub increase), inactive compounds” value ([1]; QBI-293 cells, 1 and 10 μM) was “essentially devoid of MT activity” and the “inhibition of the combined PGD2/PGE2 synthesis” value ([2]; RBL-1 cell assay, tested at 10 μM) was “near complete inhibition”.

`COc1cc(F)c(-c2c(Cl)nc(Cl)n2-c2ccc(Cl)cc2)c(F)c1` [Compound 58, 2,4-Dichloro-1-(4-chlorophenyl)-5-(2,6-difluoro-4-methoxyphenyl)-1H-imidazole] was tested, and the “shape of concentration–response in the AcTub assay” value (shortened to “shape of concentration–response”) [1] was “bell-shaped concentration–response relationship” and the “effect on total α-tubulin levels” value [3] was “cause a significant reduction in total α-tubulin levels”.

In the case of `Fc1cc(F)c(-c2c(Cl)ncn2-c2ccc(Cl)nc2)c(F)c1` [Compound 73, 2-Chloro-5-(4-chloro-5-(2,4,6-trifluorophenyl)-1H-imidazol-1-yl)pyridine], the “effect on total α-tubulin levels” value [3] was “cause a significant reduction in total α-tubulin levels”.

For `COc1cc(F)c(-c2c(Cl)nc(C)n2-c2ccc(Cl)cc2)c(F)c1` [Compound 2, 4-Chloro-1-(4-chlorophenyl)-5-(2,6-difluoro-4-methoxyphenyl)-2-methyl-1H-imidazole], the “shape of concentration–response” value [1] was “bell-shaped concentration–response relationship” and the “effect on total α-tubulin levels” value [3] was “cause a significant reduction in total α-tubulin levels”.

`Fc1ccc(Cl)c(F)c1-c1cnc(Cl)n1-c1ccc(Cl)cc1` [Compound 66, 2-Chloro-5-(3-chloro-2,6-difluorophenyl)-1-(4-chlorophenyl)-1H-imidazole] was tested, and the “effect on total α-tubulin levels” value [3] was “cause a significant reduction in total α-tubulin levels”.

For `Cc1nc(Cl)c(-c2c(F)ccc(Cl)c2F)n1-c1ccc(Cl)cc1` [Compound 65, 4-Chloro-5-(3-chloro-2,6-difluorophenyl)-1-(4-chlorophenyl)-2-methyl-1H-imidazole], the “effect on total α-tubulin levels” value [3] was “cause a significant reduction in total α-tubulin levels”.

In the case of `Cc1nc(Cl)c(-c2c(F)ccc(F)c2F)n1-c1ccc(Cl)c(F)c1` [Compound 71, 4-Chloro-1-(4-chloro-3-fluorophenyl)-2-methyl-5-(2,3,6-trifluorophenyl)-1H-imidazole], the “shape of concentration–response” value [1] was “bell-shaped concentration–response relationship” and the “effect on total α-tubulin levels” value [3] was “cause a significant reduction in total α-tubulin levels”.
